Measurements published in ChEMBL document CHEMBL2375246, “In silico identification of poly(ADP-ribose)polymerase-1 inhibitors and their chemosensitizing effects against cisplatin-resistant human gastric cancer cells” (Bioorg Med Chem Lett, 2013).
The source made the active and inactive calls. The calls are words filed in the database; no cut-off is given here.

Key:
YCC-3/D [1] = experiment: Potentiation of cisplatin-induced cytotoxicity against human YCC-3/D cells assessed as reduction in cisplatin IC50 at 50 uM co-treated with cisplatin after 36 hrs by MTS assay; assay type: functional, cell-based
YCC-3 = experiment: Potentiation of cisplatin-induced cytotoxicity against human YCC-3 cells assessed as reduction in cisplatin IC50 at 50 uM incubated for 8 hrs prior to cisplatin-addition measured after 36 hrs by MTS assay; assay type: functional, cell-based
YCC-3/D [2] = experiment: Potentiation of cisplatin-induced cytotoxicity against human YCC-3/D cells assessed as reduction in cisplatin IC50 at 50 uM incubated for 8 hrs prior to cisplatin-addition measured after 36 hrs by MTS assay; assay type: functional, cell-based
Procedure, shortened: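 Pretreatment format: cells seeded at 2500 cells/well, incubated overnight at 37 °C/5% CO2, exposed to PARP-1 inhibitor at 50 µM for 8 h. Inhibitor medium removed, cisplatin added over a concentration series for 36 h. MTS added for 2 h at 37 °C, absorbance read at 490 nm. Triplicate; cisplatin IC50 from % growth inhibition vs cisplatin concentration.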

[3] = Cytotoxicity against human YCC-3/D cells after 36 hrs by MTS assay; assay type: cell-based
Procedure, shortened: (§1)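 Cells (YCC-3 parent, or YCC-3/D cisplatin-resistant line kept at 2.5 µg/mL cisplatin) seeded at 5000 cells/well, incubated overnight at 37 °C/5% CO2, then exposed to compound for 36 h. Medium replaced with MTS-containing medium for 2 h at 37 °C, absorbance read at 490 nm. Triplicate; IC50 taken from plot of % growth inhibition vs concentration.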

[4] = Cytotoxicity against human YCC-3 cells after 36 hrs by MTS assay; assay type: cell-based; details: YCC-3, 36 h; procedure, shortened: as §1
[5] = target: Poly [ADP-ribose] polymerase 1 (Homo sapiens, UniProt P09874); experiment: Inhibition of PARP1 (unknown origin) after 15 mins by fluorometric analysis
Poly [ADP-ribose] polymerase 1, sequence (P09874 whole entry): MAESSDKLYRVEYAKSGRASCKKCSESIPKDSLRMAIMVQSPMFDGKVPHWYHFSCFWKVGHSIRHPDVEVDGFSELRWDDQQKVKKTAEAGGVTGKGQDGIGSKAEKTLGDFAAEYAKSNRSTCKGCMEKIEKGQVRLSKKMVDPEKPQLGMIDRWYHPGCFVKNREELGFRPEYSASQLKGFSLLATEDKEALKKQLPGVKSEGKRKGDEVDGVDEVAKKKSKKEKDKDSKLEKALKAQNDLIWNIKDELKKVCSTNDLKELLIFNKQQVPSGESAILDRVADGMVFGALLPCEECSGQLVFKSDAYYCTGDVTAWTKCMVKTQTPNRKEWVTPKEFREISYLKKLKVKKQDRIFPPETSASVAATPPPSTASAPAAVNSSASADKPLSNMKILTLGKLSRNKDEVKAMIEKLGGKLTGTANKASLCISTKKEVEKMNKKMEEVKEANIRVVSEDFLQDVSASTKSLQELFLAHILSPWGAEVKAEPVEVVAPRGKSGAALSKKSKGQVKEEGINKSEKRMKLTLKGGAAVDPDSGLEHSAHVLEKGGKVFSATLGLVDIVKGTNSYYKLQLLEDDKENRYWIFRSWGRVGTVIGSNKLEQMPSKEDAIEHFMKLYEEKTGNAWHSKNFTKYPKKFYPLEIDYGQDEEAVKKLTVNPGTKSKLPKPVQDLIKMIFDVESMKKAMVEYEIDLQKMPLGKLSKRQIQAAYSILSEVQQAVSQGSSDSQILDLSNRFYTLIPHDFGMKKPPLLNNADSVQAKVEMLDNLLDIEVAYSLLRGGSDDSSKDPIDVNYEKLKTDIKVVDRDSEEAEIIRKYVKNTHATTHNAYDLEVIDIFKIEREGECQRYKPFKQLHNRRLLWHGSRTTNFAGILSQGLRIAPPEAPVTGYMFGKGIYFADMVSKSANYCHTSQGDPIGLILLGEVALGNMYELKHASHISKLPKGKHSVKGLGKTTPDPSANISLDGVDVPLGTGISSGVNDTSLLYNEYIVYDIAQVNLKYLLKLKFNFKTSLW

Row | IC50 [5] | SMILES | Activity (YCC-3/D [1]) | Activity (YCC-3) | Activity (YCC-3/D [2]) | IC50 [3] | IC50 [4]
1 | 79 nM | O=c1[nH]c(CCCN2CCC(c3ccccc3)CC2)nc2ccccc12 | inactive | inactive | Active | 96300 nM | 126000 nM
2 | 189 nM | COc1ccccc1N1CCN(CCCc2nc3ccccc3c(=O)[nH]2)CC1 |  |  |  |  | 
3 | 388 nM | O=c1[nH]c(CCCN2CCC(c3ccc(Cl)cc3)CC2)nc2ccccc12 |  |  |  |  | 
4 | 77 nM | O=c1[nH]c(CCCN2CCN(c3ccc(F)cc3)CC2)nc2ccccc12 | inactive | inactive | Active | > 200000 nM | > 200000 nM
5 | 1010 nM | O=c1[nH]c(CCCN2CCN(c3cccc(Cl)c3)CC2)nc2ccccc12 |  |  |  |  | 
6 | 8890 nM | CCCCc1nc2ccccc2c(=O)[nH]1 |  |  |  |  | 

Row | SMILES | IC50 [5] | Activity (YCC-3/D [1]) | Activity (YCC-3) | Activity (YCC-3/D [2]) | IC50 [3] | IC50 [4]
7 | O=c1[nH]c(CCCN2CC=C(c3ccc(F)cc3)CC2)nc2ccccc12 | 304 nM |  |  |  |  | 
